Data from ChEMBL document CHEMBL4196069 (Eur J Med Chem, 2018).
Activity calls are given as the source filed them. No cut-off for these calls is given here.

How the values were obtained:
Bel-7402 [1] = assay: Induction of cyto-c accumulation in human Bel7402 cells cytosol at 0.125 to 0.5 uM after 72 hrs by Western blot analysis; type: functional, cell-based
Method in brief: (§1)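 Bel-7402 cells were treated for 72 h at the indicated concentrations (0.125–0.5 µM) and lysed. Lysates were cleared at 14,000 g for 10 min at 4 °C, and 25 µg protein per lane was run on 10% SDS-PAGE and transferred to nitrocellulose. Membranes were blocked in 5% milk, probed overnight at 4 °C with monoclonal antibodies, and detected by ECL. Densitometry was normalized to GAPDH.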

Bel-7402 [2] = assay: Cell cycle arrest in human Bel7402 cells assessed as accumulation at G1 phase at 0.25 uM after 72 hrs by propidium iodide staining-based flow cytometric method (reference value: 39.28%); type: functional
Bel-7402 [3] = assay: Induction of apoptosis in human Bel7402 cells assessed as early apoptotic cells at 0.25 uM after 72 hrs by Annexin V-FITC/propidium iodide staining based flow cytometry (reference value: 1.65%); type: functional
Bel-7402 [4] = assay: Induction of apoptosis in human Bel7402 cells after 72 hrs by Annexin V-FITC/propidium iodide staining based flow cytometry; type: functional, cell-based
Bel-7402 [5] = assay: Upregulation of caspase-3 level in human Bel7402 cells at 0.125 to 0.5 uM after 72 hrs by Western blot analysis; type: functional, cell-based; method in brief: as §1
Bel-7402 [6] = assay: Downregulation of Bcl-2 level in human Bel7402 cells after 72 hrs by Western blot analysis; type: functional, cell-based; method in brief: as §1
Bel-7402 [7] = assay: Cell cycle arrest in human Bel7402 cells assessed as accumulation at G2/M phase at 0.5 uM after 72 hrs by propidium iodide staining-based flow cytometric method (reference value: 23.71%); type: functional
Bel-7402 [8] = assay: Cell cycle arrest in human Bel7402 cells assessed as accumulation at S phase at 0.125 uM after 72 hrs by propidium iodide staining-based flow cytometric method (reference value: 37.02%); type: functional
Bel-7402 [9] = assay: Upregulation of Bax level in human Bel7402 cells after 72 hrs by Western blot analysis; type: functional, cell-based; method in brief: as §1
Bel-7402 [10] = assay: Induction of apoptosis in human Bel7402 cells assessed as early apoptotic cells at 0.125 uM after 72 hrs by Annexin V-FITC/propidium iodide staining based flow cytometry (reference value: 1.65%); type: functional
Bel7402/5-FU = assay: Antiproliferative activity against human Bel7402/5-FU cells after 72 hrs by MTT assay; type: functional, cell-based
Method in brief: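 Cells pre-incubated 24 h at 37 °C in humidified 5% CO2, then exposed to compounds for 72 h. MTT (5 mg/mL) was added for 4 h, formazan was dissolved in DMSO, and OD was read at 570 nm. Vehicle control was 0.1% DMSO. IC50 was calculated from inhibition ratios as the mean ± SD of three independent experiments.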

Bel-7402 [11] = assay: Induction of apoptosis in human Bel7402 cells assessed as late apoptotic cells at 0.5 uM after 72 hrs by Annexin V-FITC/propidium iodide staining based flow cytometry (reference value: 2.82%); type: functional
Bel-7402 [12] = assay: Cell cycle arrest in human Bel7402 cells assessed as accumulation at G1 phase at 0.125 uM after 72 hrs by propidium iodide staining-based flow cytometric method (reference value: 39.28%); type: functional
Bel-7402 [13] = assay: Induction of mitochondrial membrane depolarization in human Bel7402 cells assessed as cell with intact mitochondrial membrane potential at 0.25 uM after 24 to 48 hrs by JC-1 staining based flow cytometric analysis (reference value: 98.83%); type: functional
Bel-7402 [14] = assay: Induction of apoptosis in human Bel7402 cells assessed as viable cells at 0.125 uM after 72 hrs by Annexin V-FITC/propidium iodide staining based flow cytometry (reference value: 82.48%); type: functional; conditions: Bel-7402, 72 h, read-out: Activity
Bel-7402 [15] = assay: Induction of apoptosis in human Bel7402 cells assessed as early apoptotic cells at 0.5 uM after 72 hrs by Annexin V-FITC/propidium iodide staining based flow cytometry (reference value: 1.65%); type: functional
Bel-7402 [16] = assay: Induction of mitochondrial membrane depolarization in human Bel7402 cells assessed as cells with mitochondrial membrane potential loss at 0.5 uM after 24 to 48 hrs by JC-1 staining based flow cytometric analysis (reference value: 6.17%); type: functional

## C[C@H]1CCC/C=C/[C@@H]2C[C@H](O)C[C@H]2[C@H](OC(=O)c2ccc(N(CCCl)CCCl)cc2)/C=C/C(=O)O1
Bel-7402 [1]
  Activity: Active
Bel-7402 [2]
  Activity: 54.26%
Bel-7402 [3]
  Activity: 22.69%
Bel-7402 [4]
  Activity: Dose-dependent effect
Bel-7402 [5]
  Activity: Active
Bel-7402 [6]
  Activity: Dose-dependent effect
Bel-7402 [7]
  Activity: 11.69%
Bel-7402 [8]
  Activity: 36.28%
Bel-7402 [9]
  Activity: Dose-dependent effect
Bel-7402 [10]
  Activity: 10.49%
Bel7402/5-FU
  IC50: 840 nM
Bel-7402 [11]
  Activity: 18.48%
Bel-7402 [12]
  Activity: 43.8%
Bel-7402 [13]
  Activity: 70.4%
Bel-7402 [14]
  viability at 0.125 µM: 80.6%
Bel-7402 [15]
  Activity: 39.11%
Bel-7402 [16]
  Activity: 43.85%
